Assays:
Assay type in all cases: functional
Sitophilus zeamais [1] = test: Insecticidal activity against Sitophilus zeamais assessed as mortality at 50 ug applied on thoracic tergite at 25 +/- 0.5 degC and 75 +/- 5 % RH without food for 12 hr
Summary of the method: (§1)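 Topical contact assay. Dose was expressed per mg of insect body weight: 5 μg/mg for P. americana, 10 µg/mg for A. monuste orseis, and 50 μg/mg for A. obtectus and S. zeamais. The acetone control received solvent only. Insects were held in Petri dishes in an incubator with a 12 h photoperiod. Dead and motionless insects were both counted as dead. Mean percent mortality was compared by Tukey test at the 0.05 level.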

Ascia monuste [2] = test: Insecticidal activity against Ascia monuste orseis assessed as mortality at 10 ug applied on thoracic tergite at 25 +/- 0.5 degC and 75 +/- 5 % RH with food for 12 hr; summary of the method: as §1
Acanthoscelides obtectus [3] = test: Insecticidal activity against Acanthoscelides obtectus assessed as mortality at 50 ug applied on thoracic tergite at 25 +/- 0.5 degC and 75 +/- 5 % RH without food for 12 hr; summary of the method: as §1
Ascia monuste [4] = test: Insecticidal activity against Ascia monuste orseis assessed as mortality at 10 ug applied on thoracic tergite at 25 +/- 0.5 degC and 75 +/- 5 % RH with food for 24 hr; summary of the method: as §1
Sitophilus zeamais [5] = test: Insecticidal activity against Sitophilus zeamais assessed as mortality at 50 ug applied on thoracic tergite at 25 +/- 0.5 degC and 75 +/- 5 % RH without food for 24 hr; summary of the method: as §1
Periplaneta americana [6] = test: Insecticidal activity against second-instar nymph Periplaneta americana (American cockroach) assessed as mortality at 5 ug applied on thoracic tergite at 25 +/- 0.5 degC and 75 +/- 5 % RH with food for 12 hr; summary of the method: as §1
Acanthoscelides obtectus [7] = test: Insecticidal activity against Acanthoscelides obtectus assessed as mortality at 50 ug applied on thoracic tergite at 25 +/- 0.5 degC and 75 +/- 5 % RH without food for 24 hr; summary of the method: as §1
Periplaneta americana [8] = test: Insecticidal activity against second-instar nymph Periplaneta americana (American cockroach) assessed as mortality at 5 ug applied on thoracic tergite at 25 +/- 0.5 degC and 75 +/- 5 % RH with food for 24 hr; summary of the method: as §1

SMILES	mortality (Sitophilus zeamais [1])	mortality (Ascia monuste [2])	mortality (Acanthoscelides obtectus [3])	mortality (Ascia monuste [4])	mortality (Sitophilus zeamais [5])	mortality (Periplaneta americana [6])	mortality (Acanthoscelides obtectus [7])	mortality (Periplaneta americana [8])
CCOc1ccc(C=C[C@H]2[C@H](C(=O)OC)C2(C)C)cc1	97.5%	75%	97.5%	92.5%	100%	75%	97.5%	
COC(=O)[C@H]1[C@H](C=Cc2c(F)c(F)c(F)c(F)c2F)C1(C)C	97.5%	100%	100%	100%	100%	100%	100%	100%
COC(=O)[C@H]1[C@H](C=Cc2cccc(OC)c2)C1(C)C	92.5%	75%	82.5%	95%	97.5%	92%	92.5%	
COC(=O)[C@H]1[C@H](C=Cc2ccccc2OC)C1(C)C	95%	62.5%	87.5%	95%	95%	100%	95%	100%
COC(=O)[C@@H]1[C@@H](C=O)C1(C)C	42.5%	50%	90%	67.5%	45%	67%	97.5%	71%
COC(=O)[C@H]1[C@H](C=O)C1(C)C	45%	27.5%	100%	47.5%	47.5%	79.33%	100%	96%
CC1(C)C2COC(=O)C21 (stereo not given)	85%	100%	100%	100%	90%	100%	100%	100%
COC(=O)[C@H]1[C@H](C=Cc2ccccc2Cl)C1(C)C (mixture of isomers)	82.5%	100%	97.5%	100%	90%	67%	97.5%	67%
CC1(C)C(C=C(Cl)Cl)C1C(=O)OCc1cccc(Oc2ccccc2)c1 (stereo not given) [PERMETHRIN]	85.5%	100%	100%	100%	90%	87.5%	100%	97.5%

— ChEMBL document CHEMBL3044705, “Synthesis and insecticidal activity of an oxabicyclolactone and novel pyrethroids” (2012)
